Measurements from ChEMBL document CHEMBL3244370, “Synthesis, metabolism, and antitumor activity of deuterated analogues of 1-(2-chloroethyl)-3-cyclohexyl-1-nitrosourea” (J Med Chem, 1978).

Key:
Liver microsome [1] = test: Retention time in Wistar rat liver microsomes at 50 ug/ml after 10 mins by HPLC analysis; format: ADME
Outline: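 Liver microsomes from phenobarbital-pretreated male Wistar rats (protein 2.1 mg/mL), with an NADPH-generating system (NADP, glucose 6-phosphate, MgCl2, G6P dehydrogenase) in 0.1 M phosphate pH 7.4. Incubated under oxygen at 37 °C for 10 min, then extracted with hexane. OH-CCNU isomers resolved by analytical HPLC using n-heptane–dichloromethane–propan-2-ol (960:63:35) at 1.9 mL/min; elution times recorded.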

[2] = Antitumor activity against mouse TLX5 cells allografted in mouse assessed as increase in host survival time at 20 mg/kg relative to control; format: functional, TLX-5
Liver microsome [3] = test: Drug metabolism in Wistar rat liver microsomes assessed as recovered total OH-CCNU derivatives level at 2.8 mg after 10 mins by HPLC analysis; format: ADME; conditions: in vitro
Outline: (§1)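 Microsomes from phenobarbital-pretreated male Wistar rat liver (protein 2.1 mg/mL) in 0.1 M phosphate pH 7.4 with NADP, glucose 6-phosphate, MgCl₂ and G6PDH. Incubated under O₂ at 37 °C for 10 min; 2.8 mg (12 μmol) substrate in 20 mL total. Hexane extraction, then silica HPLC quantification of residual CCNU and OH-CCNU isomers.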

[4] = Antitumor activity against mouse TLX5 cells allografted in mouse assessed as increase in host survival time at 10 mg/kg relative to control; format: functional, TLX-5
[5] = Antitumor activity against mouse TLX5 cells allografted in mouse assessed as increase in host survival time at 80 mg/kg relative to control; format: functional, TLX-5
Liver microsome [6] = test: Drug metabolism in Wistar rat liver microsomes assessed as recovered CCNU level at 2.8 mg after 10 mins by HPLC analysis; format: ADME; conditions: in vitro; outline: as §1
[7] = Antitumor activity against mouse TLX5 cells allografted in mouse assessed as increase in host survival time at 40 mg/kg relative to control; format: functional, TLX-5
[8] = Antitumor activity against mouse TLX5 cells allografted in mouse assessed as increase in host survival time at 5 mg/kg relative to control; format: functional, TLX-5
[9] = Antitumor activity against mouse TLX5 cells allografted in mouse assessed as increase in host survival time at 160 mg/kg relative to control; format: functional, TLX-5
[10] = Drug metabolism in Wistar rat liver microsomes at 50 ug/ml after 20 mins; format: ADME; conditions: read-out: Drug metabolism
Outline: (§2)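 Equimolar CCNU and CCNU-d10, each 50 μg/mL (0.21 mM), co-incubated at 37 °C under O₂ with phenobarbital-induced male Wistar rat liver microsomes plus NADPH-generating system in 0.1 M phosphate pH 7.4. Duplicate 1 mL samples taken at intervals into hexane containing CCNU-d4 internal standard. Residual drug measured by 12 eV mass spectrometry. Heat-inactivated microsomes used as control.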

[11] = Drug metabolism in Wistar rat liver microsomes at 50 ug/ml after 10 mins; format: ADME; conditions: read-out: Drug metabolism; outline: as §2
[12] = Drug metabolism in Wistar rat liver microsomes at 50 ug/ml after 5 mins; format: ADME; conditions: read-out: Drug metabolism; outline: as §2
[13] = Drug metabolism in Wistar rat liver microsomes at 50 ug/ml after 2.5 mins; format: ADME; conditions: read-out: Drug metabolism; outline: as §2
W256 [14] = test: Antitumor activity against 4 ug/ml compound treated rat Walker 256 cells allografted in rat assessed as increase of host survival time cells incubated for 2 hrs with NADPH prior to animal injection; format: functional
W256 [15] = test: Antitumor activity against 0.5 ug/ml compound treated rat Walker 256 cells allografted in rat assessed as increase of host survival time cells incubated for 2 hrs with NADPH prior to animal injection; format: functional
W256 [16] = test: Antitumor activity against 1 ug/ml compound treated rat Walker 256 cells allografted in rat assessed as increase of host survival time cells incubated for 2 hrs with rat liver microsomes and NADPH prior to animal injection; format: functional
W256 [17] = test: Antitumor activity against 0.25 ug/ml compound treated rat Walker 256 cells allografted in rat assessed as increase of host survival time cells incubated for 2 hrs with rat liver microsomes and NADPH prior to animal injection; format: functional
W256 [18] = test: Antitumor activity against 1 ug/ml compound treated rat Walker 256 cells allografted in rat assessed as increase of host survival time cells incubated for 2 hrs with NADPH prior to animal injection; format: functional
W256 [19] = test: Antitumor activity against 4 ug/ml compound treated rat Walker 256 cells allografted in rat assessed as increase of host survival time cells incubated for 2 hrs with rat liver microsomes and NADPH prior to animal injection; format: functional
W256 [20] = test: Antitumor activity against 0.25 ug/ml compound treated rat Walker 256 cells allografted in rat assessed as increase of host survival time cells incubated for 2 hrs with NADPH prior to animal injection; format: functional
W256 [21] = test: Antitumor activity against 0.5 ug/ml compound treated rat Walker 256 cells allografted in rat assessed as increase of host survival time cells incubated for 2 hrs with rat liver microsomes and NADPH prior to animal injection; format: functional

Retention_time (Liver microsome [1]) [min]	Compound	Activity [2] [%]	Drug metabolism (Liver microsome [3]) [µg]	Activity [4] [%]	Activity [5] [%]	Drug metabolism (Liver microsome [6]) [µg]	Activity [7] [%]	Activity [8] [%]	Activity [9] [%]	also measured
2.8	O=NN(CCCl)C(=O)N[C@H]1CCCC[C@H]1O									
3.8	O=NN(CCCl)C(=O)N[C@H]1CCCC[C@@H]1O									

The next lines start with the compound.

Compound	Retention_time (Liver microsome [1]) [min]	Activity [2] [%]	Drug metabolism (Liver microsome [3]) [µg]	Activity [4] [%]	Activity [5] [%]	Drug metabolism (Liver microsome [6]) [µg]	Activity [7] [%]	Activity [8] [%]	Activity [9] [%]	also measured
O=NN(CCCl)C(=O)N[C@H]1CC[C@@H](O)CC1	9.6									
O=NN(CCCl)C(=O)N[C@H]1CC[C@H](O)CC1	16.9									
[2H]C1([2H])CCCC([2H])([2H])C1NC(=O)N(CCCl)N=O		79.7	1089	63.6	-9.1	272	178.7	-5.1	-21.3	
[2H]C1([2H])CC(NC(=O)N(CCCl)N=O)CC([2H])([2H])C1([2H])[2H]		95.8	994	38.1	-7.3	538	81.4	38.1	-32	
[2H]C1([2H])C(NC(=O)N(CCCl)N=O)C([2H])([2H])C([2H])([2H])C([2H])([2H])C1([2H])[2H]		42	911	20	-22	498	217		-28	metabolised at 20 min, 50 ug/ml [10]: 91.9%; metabolised at 10 min, 50 ug/ml [11]: 69.5%; metabolised at 5 min, 50 ug/ml [12]: 38.3%; metabolised at 2.5 min, 50 ug/ml [13]: 16.1%
O=NN(CCCl)C(=O)N[C@H]1CCC[C@@H](O)C1										Retention time (Liver microsome [1]): 7.8 min
O=NN(CCCl)C(=O)N[C@H]1CCC[C@H](O)C1										Retention time (Liver microsome [1]): 7.1 min
O=NN(CCCl)C(=O)NC1CCCCC1 [LOMUSTINE]		69.6	1230	54	-23.3		76.8	1	-31.4	metabolised at 20 min, 50 ug/ml [10]: 91.8%; Survival (W256 [14]): 30 days; metabolised at 10 min, 50 ug/ml [11]: 72.5%; Activity (W256 [15]): 60%; metabolised at 5 min, 50 ug/ml [12]: 47.9%; Activity (W256 [16]): 145%; Activity (W256 [17]): 21%; Activity (W256 [18]): 64%; Survival (W256 [19]): 30 days; Activity (W256 [20]): 9%; metabolised at 2.5 min, 50 ug/ml [13]: 26.8%; Activity (W256 [21]): 106%
